Reference: ChEMBL document CHEMBL2390936, “Phosphonic analogues of glutamic acid as irreversible inhibitors of Staphylococcus aureus endoproteinase GluC: an efficient synthesis and inhibition of the human IgG degradation” (Bioorg Med Chem Lett, 2013)
Active and inactive are the calls of the source. The rule behind the calls is not given here.

Key:
[1] = target: T1, Serine protease SplB (Staphylococcus aureus) (UniProt Q53781); test: Inhibition of Staphylococcus aureus SplB protease using Ac-Trp-Glu-Leu-Gln-ACC as substrate at 200 uM after 30 mins
T1 sequence (whole entry): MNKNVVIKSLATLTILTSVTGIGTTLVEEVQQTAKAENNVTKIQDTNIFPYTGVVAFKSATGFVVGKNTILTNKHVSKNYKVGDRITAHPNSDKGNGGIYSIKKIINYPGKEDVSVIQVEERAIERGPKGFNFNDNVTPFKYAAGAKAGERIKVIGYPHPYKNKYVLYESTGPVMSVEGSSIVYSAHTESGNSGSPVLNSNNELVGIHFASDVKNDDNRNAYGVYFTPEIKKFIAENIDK
How it was run: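 SplB protease (100 nM, recombinant, expressed and purified in-house) in 0.1 M Tris–HCl, 0.01% Triton X-100, pH 7.6, 37 °C. Fluorogenic substrate Ac-Trp-Glu-Leu-Gln-ACC (Ex 355/Em 460 nm). Enzyme added last to substrate plus inhibitor. Percentage inhibition read after 30 min of kinetic measurement with inhibitor at 200 µM.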

Glutamyl endopeptidase = Glutamyl endopeptidase (Staphylococcus aureus, UniProt P0C1U8); test: Inhibition of Staphylococcus aureus endoproteinase GluC using Ac-Phe-Leu-Glu-ACC as substrate after 30 mins
How it was run: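 V8 protease (75 nM, commercial) in 0.1 M Tris–HCl, 0.05% Tween 20, pH 7.8, 37 °C. Fluorogenic substrate Ac-Phe-Leu-Glu-ACC (Ex 355/Em 460 nm). Enzyme added to substrate plus inhibitor, with [E]0 below [I]0. Observed inhibition rate constants taken from progress curves, giving k2/Ki and Ki.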

Staphylococcus aureus = test: Antibacterial activity against Staphylococcus aureus ATCC […] after 4 to 24 hrs; type: functional, organism-based
[2] = target: Glutamyl endopeptidase (Staphylococcus aureus) (UniProt P0C1U8); test: Inhibition of Staphylococcus aureus endoproteinase GluC-mediated human IgG degradation at 100 uM preincubated 1 hr prior to human IgG degradation addition measured after 24 hrs
How it was run: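 V8 protease (final 1 µM) pre-incubated 1 h at 37 °C with inhibitor (final 100 µM). Human IgG (final 160 µg/ml) then added and incubated 24 h at 37 °C. DMSO-only control. Fragments separated by gel and visualised by silver staining.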

[3] = target: Glutamyl endopeptidase (Staphylococcus aureus) (UniProt P0C1U8); test: Inhibition of Staphylococcus aureus endoproteinase GluC using Ac-Phe-Leu-Glu-ACC as substrate at 200 uM after 30 mins
How it was run: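 V8 protease (75 nM) in 0.1 M Tris–HCl, 0.05% Tween 20, pH 7.8, 37 °C, with fluorogenic Ac-Phe-Leu-Glu-ACC (Ex 355/Em 460 nm). Enzyme added last to substrate plus inhibitor. Percentage inhibition recorded after 30 min of kinetic measurement at 200 µM inhibitor.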

Chain of Glutamyl endopeptidase (Staphylococcus aureus) (P0C1U8 whole entry, the tested form may be a part): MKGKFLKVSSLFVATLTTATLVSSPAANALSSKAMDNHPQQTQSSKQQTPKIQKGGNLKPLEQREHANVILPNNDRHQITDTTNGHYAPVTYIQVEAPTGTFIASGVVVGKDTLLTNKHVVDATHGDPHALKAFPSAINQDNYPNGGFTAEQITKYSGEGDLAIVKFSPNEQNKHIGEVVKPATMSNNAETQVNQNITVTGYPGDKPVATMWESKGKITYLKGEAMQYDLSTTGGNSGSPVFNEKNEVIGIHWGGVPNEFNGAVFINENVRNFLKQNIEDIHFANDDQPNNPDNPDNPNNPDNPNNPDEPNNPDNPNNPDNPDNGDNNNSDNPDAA
Chain of Glutamyl endopeptidase (P0C1U8 whole entry): as the sequence (P0C1U8 whole entry, the tested form may be a part) above

CC(C)C[C@H](NC(=O)OC(C)(C)C)C(=O)NC(CCC(=O)O)P(=O)(Oc1ccccc1)Oc1ccccc1 (mixture of isomers)
inhibition [1]: 0%
Ki (Glutamyl endopeptidase): 7.8 µM

CC(C)[C@H](NC(=O)OC(C)(C)C)C(=O)NC(CCC(=O)O)P(=O)(Oc1ccccc1)Oc1ccccc1 (mixture of isomers)
inhibition [1]: 0%
Ki (Glutamyl endopeptidase): 23.3 µM

CC(C)C[C@H](NC(=O)[C@H](Cc1ccccc1)NC(=O)OC(C)(C)C)C(=O)NC(CCC(=O)O)P(=O)(Oc1ccccc1)Oc1ccccc1 (mixture of isomers)
inhibition (Staphylococcus aureus): inactive
inhibition [1]: 0%
Ki (Glutamyl endopeptidase): 6.2 µM
inhibition [2]: Active

CC(C)C[C@H](NC(=O)[C@H](CCC(=O)O)NC(=O)OC(C)(C)C)C(=O)NC(CCC(=O)O)P(=O)(Oc1ccccc1)Oc1ccccc1 (mixture of isomers)
inhibition [1]: 0%
Ki (Glutamyl endopeptidase): 9.5 µM

C[C@H](NC(=O)[C@H](Cc1ccccc1)NC(=O)OC(C)(C)C)C(=O)NC(CCC(=O)O)P(=O)(Oc1ccccc1)Oc1ccccc1 (mixture of isomers)
inhibition [1]: 0%
Ki (Glutamyl endopeptidase): 9.4 µM

C[C@H](NC(=O)[C@H](CCC(=O)O)NC(=O)OC(C)(C)C)C(=O)NC(CCC(=O)O)P(=O)(Oc1ccccc1)Oc1ccccc1 (mixture of isomers)
inhibition [1]: 0%
Ki (Glutamyl endopeptidase): 12.9 µM

CC(C)[C@H](NC(=O)[C@H](Cc1ccccc1)NC(=O)OC(C)(C)C)C(=O)NC(CCC(=O)O)P(=O)(Oc1ccccc1)Oc1ccccc1 (mixture of isomers)
inhibition [1]: 0%
Ki (Glutamyl endopeptidase): 8.15 µM

CC(C)[C@H](NC(=O)[C@H](CCC(=O)O)NC(=O)OC(C)(C)C)C(=O)NC(CCC(=O)O)P(=O)(Oc1ccccc1)Oc1ccccc1 (mixture of isomers)
inhibition [1]: 0%
Ki (Glutamyl endopeptidase): 9.95 µM

CC(C)C[C@H](NC(=O)[C@H](CC(=O)O)NC(=O)OC(C)(C)C)C(=O)NC(CCC(=O)O)P(=O)(Oc1ccccc1)Oc1ccccc1 (mixture of isomers)
inhibition [1]: 0%
inhibition [3]: 41%

CC(C)C[C@H](NC(=O)[C@H](CCC(=O)O)NC(=O)OC(C)(C)C)C(=O)NC(CCC(N)=O)P(=O)(Oc1ccccc1)Oc1ccccc1 (mixture of isomers)
inhibition [3]: 0%

CC(C)[C@H](NC(=O)[C@H](CC(=O)O)NC(=O)OC(C)(C)C)C(=O)NC(CCC(=O)O)P(=O)(Oc1ccccc1)Oc1ccccc1 (mixture of isomers)
inhibition [1]: 0%
inhibition [3]: 50%

C[C@H](NC(=O)OC(C)(C)C)C(=O)NC(CCC(=O)O)P(=O)(Oc1ccccc1)Oc1ccccc1 (mixture of isomers)
inhibition [1]: 0%
inhibition [3]: 39%

C[C@H](NC(=O)[C@H](CC(=O)O)NC(=O)OC(C)(C)C)C(=O)NC(CCC(=O)O)P(=O)(Oc1ccccc1)Oc1ccccc1 (mixture of isomers)
inhibition [1]: 0%
inhibition [3]: 26%

O=C(O)CCC(NC(=O)OCc1ccccc1)P(=O)(Oc1ccccc1)Oc1ccccc1 (racemic)
inhibition [1]: 0%
Ki (Glutamyl endopeptidase): 8.1 µM

CC(=O)NC(CCC(=O)O)P(=O)(Oc1ccccc1)Oc1ccccc1 (racemic)
inhibition [1]: 0%
Ki (Glutamyl endopeptidase): 11.1 µM

GENTAMICIN
MIC (Staphylococcus aureus): 2 µg/mL
